MrgX1 PAM: allosterically activates human MrgX1 receptor signaling. Q96LB2. MrgX1-HEK293, Fluo-4 calcium flux, FDSS; active compounds read high. B-score at 10 µM. 0.63% of 310,000 active. AID 588675;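 active = plate-corrected calcium response at least 3 library SD above typical, normal starting fluorescence, not activating the receptor alone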;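 note: compound read alongside a low EC10 to EC30 dose of BAM8-22 agonist; peak minus trough fluorescence over baseline measured at the second addition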
Target sequence (Q96LB2 whole entry, looked up): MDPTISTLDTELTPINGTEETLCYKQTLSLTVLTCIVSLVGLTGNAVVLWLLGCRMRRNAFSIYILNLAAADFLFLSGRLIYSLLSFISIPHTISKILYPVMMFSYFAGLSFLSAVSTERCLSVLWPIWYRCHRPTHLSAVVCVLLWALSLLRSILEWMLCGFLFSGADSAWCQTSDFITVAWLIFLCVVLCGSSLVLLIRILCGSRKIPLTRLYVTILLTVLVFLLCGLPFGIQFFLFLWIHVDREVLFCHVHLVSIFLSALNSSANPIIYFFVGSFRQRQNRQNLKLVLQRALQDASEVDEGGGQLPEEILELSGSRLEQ
PHOSPHO1 inh: blocks human PHOSPHO1 phosphatase activity | Q8TCT1 | recombinant PHOSPHO1, absorbance phosphatase assay | inhibition, % at 13.3 µM | 1.1% of 290,000 active | AID 1565; in the data active = inhibition above about 60%
MrgX1 ag: agonists of human MrgX1 receptor | B-score at 10 µM | MrgX1-HEK293 cells, Fluo-4 calcium fluorescence, agonist mode; active compounds read high | 0.44% of 310,000 active | Q96LB2;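 active = calcium response B-score plate-corrected fluorescence ratio at least 3 library SD, with starting fluorescence B-score inside 5 SD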
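Test system: Stable human MrgX1 HEK293 cell line | Schedule: Overnight plating before 1 h dye loading | Read-out basis: Baseline-normalised fluorescence change ratio, B-scored | Detection: Kinetic calcium dye fluorescence, Fluo-4 NW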
RGS4 inh: inhibitors of human RGS4 | P49798 | HEK293 M3R/RGS4 inducible, Fluo-4 calcium flux; active compounds read high; triggered by carbachol at its EC20 | B-score at 10 µM | 0.45% of 310,000 active | AID 463165;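 active = B-score, a plate-corrected calcium signal, over three deviations above library mean, with baseline fluorescence within five deviations of library mean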;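 note: RGS4 expression induced by doxycycline in cells with stable M3 receptor; B-score is computed from the integrated fluorescence ratio over baseline after carbachol; higher B-score means a larger calcium signal and so more RGS4 inhibition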
Target sequence (P49798 whole entry, looked up): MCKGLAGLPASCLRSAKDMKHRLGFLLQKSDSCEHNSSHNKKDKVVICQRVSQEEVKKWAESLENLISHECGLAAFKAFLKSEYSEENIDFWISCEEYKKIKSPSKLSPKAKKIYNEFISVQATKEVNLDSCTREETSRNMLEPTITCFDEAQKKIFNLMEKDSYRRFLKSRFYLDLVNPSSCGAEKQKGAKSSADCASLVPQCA
MrgX1 antag: human MrgX1 receptor antagonism, primary screen. B-score at 10 µM. Q96LB2. MRGX1-HEK293 calcium flux, Fluo-4, BAM8-22 antagonism; active compounds read low. 1.3% of 310,000 active;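 active = calcium-response B-score plate-corrected more than 3 library SD below zero, starting fluorescence within 5 deviations, no agonist response on first addition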;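 note: peak minus trough fluorescence over baseline after final BAM8-22 challenge near maximal dose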
RGS4 pot: potentiators or activators of RGS4. HEK293 M3R/inducible RGS4, carbachol calcium flux Fluo4; active compounds read low. B-score at 10 µM. 0.92% of 310,000 active. AID 463111;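 active = B-score of the integrated calcium signal more than 4 SD below the library mean, with starting fluorescence not abnormally high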;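 note: negative B-score means reduced calcium response which marks RGS4 activation or potentiation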
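Material: M3R-expressing HEK293 line, RGS4 induced by doxycycline | Schedule: Overnight RGS4 induction, 30 min dye load 37 °C, 20 min compound RT | Measured by: Fluo4 fluorescence kinetic imaging of calcium | Read-out: Integrated calcium ratio converted to B score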
RGS4 act valid: RGS4 activation, validation assay | shares compounds with RGS4 pot | HEK293 M3R/RGS4 inducible, carbachol calcium flux Fluo4 | inhibition, % at 10 µM | 89% of 1,100 active | AID 602282;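 active = inhibition above 3 SD of the buffer control wells, cut at about 41% in these data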;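 note: signal is the integrated peak-minus-minimum Fluo4 fluorescence over baseline ratio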
RGS4 act ctr: counter-screen for RGS4 activators: effect in non-induced cells | shares compounds with RGS4 pot | HEK293 M3R non-induced RGS4, Fluo4 calcium flux; after carbachol challenge at its EC90 | inhibition, % at 10 µM | 82% of 1,100 active | AID 602283;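 active = inhibition exceeding 3 SD of buffer-only control wells, cut at about 26% in these data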;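 note: percent drop in integrated peak-minus-baseline over baseline Fluo4 ratio after carbachol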
Each line names hits and unclear results; the compound was inactive in the other large screens (follow-up assays come after a bar, where shown). Sampled rows, rich in hits. Any-hit rate of the full collection: about 4.5%.

COC1=C(Nc2ccccc2)C(=O)c2ccccc2C1=O	MrgX1 PAM 10.1
OCCC1CN(C/C(Cl)=C/c2ccccc2)CCN1C1CCCC1 (stereo not drawn)	RGS4 pot -10 | RGS4 act valid 70 | RGS4 act ctr 84
Cc1ccc(C)n1CCN1CCN(C(=O)CC#N)CC1	none
O=C(Nc1ccc(N=Nc2ccccc2)c(NC(=O)C2CCCO2)c1)C1CCCO1 (stereo not drawn)	none
N=C1C(c2nc3ccccc3s2)=C(O)CN1c1ccccc1	none
COc1cccc(C(=O)c2c(C)c(CCC#N)n3ccccc23)c1	none
O=C(CNC1CCCC1)Nc1ccc(N2CCCCCC2)cc1	RGS4 pot -8 | RGS4 act valid 84 | RGS4 act ctr 36
CCC(CC)Nc1ccc(C(CC(N)=O)NC(=O)Cc2cccc3ccccc23)cc1[N+](=O)[O-] (stereo not drawn)	none
Cc1ccc(CSC2=NCCN2C(=O)c2ccc([N+](=O)[O-])cc2)cc1	none
C#CCOCCOCCOCCNc1nc(N2CCN(C(=O)[C@H](Cc3cc4ccccc4[nH]3)n3cc(C(N)CC(C)C)nn3)CC2)nc(N2CCN(C(=O)[C@H](CCC(=O)O)n3cc(C(N)[C@H](C)CC)nn3)CC2)n1 (stereo partly drawn)	MrgX1 PAM 8.9
Cc1ccc(-c2csc(N)n2)s1	PHOSPHO1 inh 71.1
CCCNC(=O)c1nc(C)n(-c2cc(Cl)cc(Cl)c2)n1	none
Cc1nc(-c2noc(-c3ccccc3Cl)n2)c(C(F)(F)F)o1	RGS4 pot -8.6 | RGS4 act valid inactive | RGS4 act ctr inactive
OCCC1CN(Cc2cnc(N3CCCC3)s2)CCN1C1CCCC1 (stereo not drawn)	RGS4 pot -7.9 | RGS4 act valid 70 | RGS4 act ctr 27
CC(O)CN(C)CC/C=C1/c2ccccc2CSc2ccccc21 (stereo not drawn)	RGS4 pot -7.9 | RGS4 act valid 73 | RGS4 act ctr 84
Cc1ccc(C)c(-n2c3nc(=O)n(C)c(=O)c-3cc3ccccc32)c1	RGS4 pot -12 | RGS4 act valid inactive | RGS4 act ctr inactive
O=C(OCCN1C(=O)c2cccc3c(N4CCOCC4)ccc(c23)C1=O)c1ccc(Cl)cc1Cl	none
Cc1cc(-c2ccccc2)[nH]c(=O)c1S(=O)(=O)c1ccccc1	none
COCc1cc(Sc2c(Cl)cccc2Cl)nc(-c2ccccc2)n1	MrgX1 PAM 9.3
O=C(NCc1ccccc1)c1ccc2c(=O)n3c(nc2c1)CCCCC3	none
O=C1CCc2ccc(OCCCCN3CCN(c4cccc(Cl)c4Cl)CC3)cc2N1	RGS4 pot -9.2 | RGS4 act valid 79 | RGS4 act ctr 65
O=C(CCS(=O)(=O)Cc1ccccc1)Nc1nc2c(s1)CCCC2	RGS4 pot -11 | RGS4 act valid inactive | RGS4 act ctr inactive
O=C(NCCCN1CCOCC1)C(=O)N/N=C/c1c2ccccc2cc2ccccc12	RGS4 pot -9.2
Cc1ccccc1CN1C(=O)/C(=C\c2ccc(C(=O)NCCN3CCOCC3)cc2)Sc2ccccc21	RGS4 pot -12 | RGS4 act valid 90 | RGS4 act ctr 81
Cc1c(C)n(Cc2ccccc2)c2ncnc(NCCCN(C)C)c12	RGS4 pot -9.4 | RGS4 act valid 70 | RGS4 act ctr 84
CC(C)CNC(=O)C(=O)NCCC1CCCCN1S(=O)(=O)c1cccs1 (stereo not drawn)	none (no result: PHOSPHO1 inh)
Cc1cc(C(=O)NNC(=S)NC(=O)/C=C/c2ccccc2Cl)n[nH]1	PHOSPHO1 inh 94
COc1ccc(NC2=NCC(Cc3ccc(Br)cc3)S2)cc1 (stereo not drawn)	RGS4 pot -8.8 | RGS4 act valid 94 | RGS4 act ctr 83
COC(=O)c1ccc(CNC(=O)CSc2nc3sc(C)c(C)c3c(=O)n2C)o1	RGS4 pot -8.2 | RGS4 act valid 50 | RGS4 act ctr inactive
CC(=O)Nc1ccc(CN2CCCC(C(=O)c3ccc(C(F)(F)F)cc3)C2)cc1 (stereo not drawn)	RGS4 pot -10 | RGS4 act valid 72 | RGS4 act ctr 84
NC(=O)c1ccc(N2CCCCCC2)c([N+](=O)[O-])c1	MrgX1 antag -5.65
Cc1cc(C)n(S(=O)(=O)c2ccc3ccccc3c2)n1	RGS4 pot -7.9 | RGS4 act valid 76 | RGS4 act ctr 84
Cc1nnsc1NC(=O)OCc1ccc(C(C)(C)C)cc1	none
O=C(Nc1cccc(-n2cnnn2)c1)c1ccc(OC(F)(F)F)cc1	none
O=c1[nH]c(=O)n([C@H]2C[C@H](O)[C@@H](CO)O2)cc1I	none (no result: PHOSPHO1 inh, RGS4 inh, RGS4 pot)
CC(=O)O[C@@H]1C[C@H]2C(C)(C)C(=O)C=C[C@]2(C)[C@H]2CC[C@@]3(C)[C@H](c4ccoc4)OC(=O)[C@H]4O[C@]43[C@@]21C	MrgX1 PAM 9.8
COc1ccc(-c2cn[nH]c2-c2ccc(O)cc2O)cc1	none
COc1ccccc1N1CCN(C(=O)CCCn2nc(C)c([N+](=O)[O-])c2C)CC1	none
COc1ccc2nc(Cl)c(/C=N/Nc3ccccn3)cc2c1	none
COc1cccc(C(=O)C2CCCN(C/C=C/c3ccccc3OC)C2)c1 (stereo not drawn)	none
COc1ccccc1OCC(=O)Nc1cc(Cl)ccc1Oc1ccccc1	RGS4 pot -9.1 | RGS4 act valid inactive | RGS4 act ctr inactive
Cc1c(NC2=NC3(CCCCC3)Cc3ccccc32)c(=O)n(C)n1-c1ccccc1	none
COc1cccc(CN2CCNC(=O)C2CC(=O)NCCCn2ccnc2)c1 (stereo not drawn)	none
CCCN1CCc2c(sc(NC(=O)c3ccc(S(=O)(=O)N(C)c4ccccc4)cc3)c2C(=O)NC)C1	RGS4 pot -9.5 | RGS4 act valid 84 | RGS4 act ctr 52
CC(C)C[C@H](NC(=O)C1CCN(C(=O)[C@H](Cc2ccccc2)NC(=O)OC(C)(C)C)CC1)C(=O)O	none (no result: PHOSPHO1 inh)
CCCN(CCC)c1ccc(/C=N/NC(=O)CN2CCOCC2)cc1	none
CCOc1ccccc1NC(=O)c1ccc(-n2cncn2)nc1	none
CCn1cc(C(=O)O)c(=O)c2cc(F)c(N3CCN(C(=S)Nc4ccccc4OC)CC3)cc21	none
CCc1nc2ccccc2n1CCC(=O)O	none
